Source: ChEMBL document CHEMBL1126006, “Synthesis, specificity, and antifungal activity of inhibitors of the Candida albicans delta 24-sterol methyltransferase” (J Med Chem, 1992)
In brackets after ≈: the same amount, converted by molar mass.

Columns and labels:
Candida albicans [1] = test: In vitro Minimum inhibitory concentration was determined by microbroth dilution assay on Candida albicans; type: functional
Procedure, shortened: (§1)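 Microbroth dilution, 4×10^3 cells/mL (C. albicans B311; C. tropicalis and T. glabrata clinical isolates, pre-grown 18 h at 35 °C and washed) in YNB with asparagine and glucose, pH 5.5; 0.10–100 μg/mL drug, 1% DMSO final; 24 h at 35 °C, quadruplicate wells. MIC read visually as first concentration with marked growth reduction; geometric mean reported.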

Candida albicans [2] = test: In vitro Minimum lethal concentration was determined by microbroth dilution assay on Candida albicans; type: functional
Procedure, shortened: (§2)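 C. albicans strain B311; C. tropicalis and T. glabrata were clinical isolates. Yeasts were pregrown 18 h at 35 °C, 125 rpm, in the test medium, saline-washed three times and counted by hemocytometer. Assay medium was YNB with 0.15% asparagine and 2% glucose, pH 5.5. Final drug 0.10 to 100 μg/mL, 1% DMSO, 4×10^3 cells/mL, quadruplicate wells, 35 °C for 24 h. MLC = first concentration whose subculture (Sabouraud agar, 48 h, 35 °C) gave ≤50 CFU/mL; geometric mean reported.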

Candida tropicalis [3] = test: In vitro Minimum inhibitory concentration was determined by microbroth dilution assay on Candida tropicalis; type: functional; procedure, shortened: as §1
Candida tropicalis [4] = test: In vitro Minimum lethal concentration was determined by microbroth dilution assay on Candida tropicalis; type: functional; procedure, shortened: as §2
Candida albicans [5] = test: Compound was tested for the inhibition of delta24-sterol Methyl transferase
Procedure, shortened: (§3)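 Microsomes from C. albicans ATCC 28367, 0.20 mg microsomal protein per assay; desmosterol as sterol substrate, SAM 25 μM; standard assay pH 7.5. Reversible inhibition patterns and constants fitted by Cleland COMP/NONCOMP, or otherwise by a parabolic competitive inhibition equation, which gives the alpha cooperativity factor for binding of two inhibitor molecules.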

Candida albicans [6] = test: Inhibition type against delta 24-sterol Methyl transferase; procedure, shortened: as §3
Nakaseomyces glabratus [7] = test: In vitro Minimum lethal concentration was determined by microbroth dilution assay on Torulopsis glabrata; type: functional; procedure, shortened: as §2
Nakaseomyces glabratus [8] = test: In vitro Minimum inhibitory concentration was determined by microbroth dilution assay on Torulopsis glabrata; type: functional; procedure, shortened: as §1
Candida albicans [9] = test: Compound was tested for the inhibition of Delta 24-sterol-C-methyl-transferase; procedure, shortened: as §3
Candida albicans [10] = test: Alpha factor which describes the cooperativity of binding of 2 identical inhibitor molecules.; procedure, shortened: as §3
Candida albicans [11] = tested on: Candida albicans

Question: With `CC[S+](CC[C@@H](C)C1CCC2C3CC=C4C[C@@H](O)CC[C@]4(C)C3CC[C@@]21C)C(C)C.[I-]` (some centres not stated) as the compound, how does the MIC (Candida albicans [1]) read?
Answer: Its MIC is 100 µg/mL.

Question: What about the MLC (Candida albicans [2]) of the same compound?
Answer: Its MLC is >100 µg/mL.

Question: What about the MIC (Candida tropicalis [3]) of the same compound?
Answer: The MIC was 100 µg/mL.

Question: What about the MLC (Candida tropicalis [4]) of the same compound?
Answer: Its MLC is >100 µg/mL.

Question: And the Kis (Candida albicans [5])?
Answer: The Kis was 500 nM.

Question: What about the Inhibition type (Candida albicans [6]) of the same compound?
Answer: The Inhibition type was “Parabolic competitive”.

Question: What about the MLC (Nakaseomyces glabratus [7]) of the same compound?
Answer: The MLC was >100 µg/mL.

Question: What about the MIC (Nakaseomyces glabratus [8]) of the same compound?
Answer: Its MIC is > 100 µg/mL.

Question: Which results are given for `C[C@H](CCC(=N)N)C1CC[C@@]2(C)C3=C(CC[C@]12C)[C@@]1(C)CC[C@H](O)C(C)(C)C1CC3.O=S(=O)(O)C(F)(F)F` (some centres not stated)?
Answer: MIC (Candida albicans [1]): 0.2 µg/mL; MLC (Candida albicans [2]): 12.5 µg/mL; MIC (Candida tropicalis [3]): 0.4 µg/mL; MLC (Candida tropicalis [4]): 12.5 µg/mL; Kis (Candida albicans [9]): 11 nM; Alpha c (Candida albicans [10]): 0.06; Inhibition type (Candida albicans [6]): Parabolic competitive; MLC (Nakaseomyces glabratus [7]): 50 µg/mL; MIC (Nakaseomyces glabratus [8]): 3.1 µg/mL

Question: Which results are given for `C[C@@H]1[C@H](O)[C@@H](C)/C=C/C=C/C=C/C=C/C=C/C=C/C=C/[C@H](O[C@@H]2O[C@H](C)[C@@H](O)[C@H](N)[C@@H]2O)C[C@@H]2O[C@](O)(C[C@@H](O)C[C@@H](O)[C@H](O)CC[C@@H](O)C[C@@H](O)CC(=O)O[C@H]1C)C[C@H](O)[C@H]2C(=O)O` [AMPHOTERICIN B]?
Answer: MIC (Candida albicans [1]): 0.2 µg/mL (≈ 0.216 µM); MLC (Candida albicans [2]): 0.8 µg/mL (≈ 0.866 µM); MIC (Candida tropicalis [3]): 0.2 µg/mL (≈ 0.216 µM); MLC (Candida tropicalis [4]): 0.4 µg/mL (≈ 0.433 µM); MLC (Nakaseomyces glabratus [7]): 0.4 µg/mL (≈ 0.433 µM); MIC (Nakaseomyces glabratus [8]): 0.1 µg/mL (≈ 0.108 µM)

Question: What does the source list for `CC(=O)N1CCN(c2ccc(OCC3COC(Cn4ccnc4)(c4ccc(Cl)cc4Cl)O3)cc2)CC1` (configuration not stated) [KETOCONAZOLE]?
Answer: MIC (Candida albicans [1]): 0.1 µg/mL (≈ 0.188 µM); MLC (Candida albicans [2]): 12.5 µg/mL (≈ 23.5 µM); MIC (Candida tropicalis [3]): 1.6 µg/mL (≈ 3.01 µM); MLC (Candida tropicalis [4]): 6.3 µg/mL (≈ 11.9 µM); MLC (Nakaseomyces glabratus [7]): 12.5 pug ml-1; MIC (Nakaseomyces glabratus [8]): 3.1 µg/mL (≈ 5.83 µM)

Question: With `C[C@H](CCc1ncc[nH]1)C1CC[C@@]2(C)C3=C(CC[C@]12C)[C@@]1(C)CC[C@H](O)C(C)(C)C1CC3` (some centres not stated) as the compound, how does the MIC (Candida albicans [1]) read?
Answer: The MIC was 1.6 µg/mL (≈ 3.65 µM).

Question: What about the MLC (Candida albicans [2]) of the same compound?
Answer: The MLC was >100 µg/mL.

Question: And the MIC (Candida tropicalis [3])?
Answer: Its MIC is > 100 µg/mL.

Question: What about the MLC (Candida tropicalis [4]) of the same compound?
Answer: Its MLC is >100 µg/mL.

Question: What about the Kis (Candida albicans [5]) of the same compound?
Answer: The Kis was 11 nM.

Question: And the Inhibition type (Candida albicans [6])?
Answer: Its Inhibition type is “Noncompetitive”.

Question: What about the MLC (Nakaseomyces glabratus [7]) of the same compound?
Answer: The MLC was >100 µg/mL.

Question: And the MIC (Nakaseomyces glabratus [8])?
Answer: The MIC was > 100 µg/mL.

Question: And the Kii (Candida albicans [11])?
Answer: Its Kii is 25 nM.

Question: With `CC(C)[S+](C)CC[C@@H](C)C1CCC2C3CC=C4C[C@@H](O)CC[C@]4(C)C3CC[C@@]21C.[I-]` (some centres not stated) as the compound, how does the MIC (Candida albicans [1]) read?
Answer: Its MIC is 0.2 µg/mL.

Question: And the MLC (Candida albicans [2])?
Answer: Its MLC is 50 µg/mL.

Question: What about the MIC (Candida tropicalis [3]) of the same compound?
Answer: The MIC was 0.2 µg/mL.

Question: What about the MLC (Candida tropicalis [4]) of the same compound?
Answer: The MLC was 6.3 µg/mL.

Question: What about the Kis (Candida albicans [9]) of the same compound?
Answer: The Kis was 16 nM.

Question: And the Alpha c (Candida albicans [10])?
Answer: Its Alpha c is 0.05.

Question: What about the Inhibition type (Candida albicans [6]) of the same compound?
Answer: The Inhibition type was “Parabolic competitive”.

Question: And the MLC (Nakaseomyces glabratus [7])?
Answer: The MLC was 50 µg/mL.

Question: What about the MIC (Nakaseomyces glabratus [8]) of the same compound?
Answer: Its MIC is 1.6 µg/mL.

Question: What does the source list for `CC(C)[S+]([O-])CC[C@@H](C)C1CCC2C3CC=C4C[C@@H](O)CC[C@]4(C)C3CC[C@@]21C` (some centres not stated)?
Answer: Kis (Candida albicans [5]): 20000 nM; Inhibition type (Candida albicans [6]): Competitive

Question: How did the MIC (Candida albicans [1]) turn out when `C[C@H](CCc1nccn1C)C1CC[C@@]2(C)C3=C(CC[C@]12C)[C@@]1(C)CC[C@H](O)C(C)(C)C1CC3` (some centres not stated) was run?
Answer: The MIC was 0.4 µg/mL (≈ 0.884 µM).

Question: What about the MLC (Candida albicans [2]) of the same compound?
Answer: Its MLC is >100 µg/mL.

Question: And the MIC (Candida tropicalis [3])?
Answer: Its MIC is 12.5 µg/mL (≈ 27.6 µM).

Question: What about the MLC (Candida tropicalis [4]) of the same compound?
Answer: The MLC was 100 µg/mL (≈ 221 µM).

Question: What about the Kis (Candida albicans [5]) of the same compound?
Answer: The Kis was 5 nM.

Question: What about the Inhibition type (Candida albicans [6]) of the same compound?
Answer: Its Inhibition type is “Parabolic competitive”.

Question: And the MLC (Nakaseomyces glabratus [7])?
Answer: Its MLC is >100 µg/mL.

Question: And the MIC (Nakaseomyces glabratus [8])?
Answer: The MIC was > 100 µg/mL.

Question: Which Kis (Candida albicans [5]) does the source give for `CC(C)SCC[C@@H](C)C1CC[C@@]2(C)C3=C(CC[C@]12C)[C@@]1(C)CC[C@H](O)C(C)(C)C1CC3` (some centres not stated) here?
Answer: Its Kis is 72000 nM.

Question: What about the Inhibition type (Candida albicans [6]) of the same compound?
Answer: Its Inhibition type is “Competitive”.

Question: What does the source list for `C[C@H](CCC(N)=[N+](C)C)C1CC[C@@]2(C)C3=C(CC[C@]12C)[C@@]1(C)CC[C@H](O)C(C)(C)C1CC3` (some centres not stated)?
Answer: Kis (Candida albicans [5]): 6 nM; Inhibition type (Candida albicans [6]): Parabolic competitive

Question: With `CC(C)[S+](C)CC[C@@H](C)C1CC[C@@]2(C)C3=C(CC[C@]12C)[C@@]1(C)CC[C@H](O)C(C)(C)C1CC3` (some centres not stated) as the compound, how does the Alpha c (Candida albicans [10]) read?
Answer: Its Alpha c is 0.02.

Question: And the Kis (Candida albicans [5])?
Answer: Its Kis is 21 nM.

Question: And the Inhibition type (Candida albicans [6])?
Answer: The Inhibition type was “Parabolic competitive”.

Question: Which results are given for `CC(C)SCC[C@@H](C)C1CCC2C3CC=C4C[C@@H](O)CC[C@]4(C)C3CC[C@@]21C` (some centres not stated)?
Answer: MIC (Candida albicans [1]): 50 µg/mL (≈ 124 µM); MLC (Candida albicans [2]): >100 µg/mL; MIC (Candida tropicalis [3]): > 100 µg/mL; MLC (Candida tropicalis [4]): >100 µg/mL; Kis (Candida albicans [9]): 1500 nM; Inhibition type (Candida albicans [6]): Competitive; MLC (Nakaseomyces glabratus [7]): >100 µg/mL; MIC (Nakaseomyces glabratus [8]): > 100 µg/mL
